In brackets after ≈: the same amount, converted by molar mass.
Key:
[1] = Thermodynamic solubility of the compound at pH 7.4; format: physicochemical; details: buffer, read-out: Therm_solubility
How it was run: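 Thermodynamic solubility measured at pH 7.4.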

[2] = Ratio of unbound drug level in brain to plasma in Sprague-Dawley rat at 0.5 mg/kg, iv; format: ADME, organism-based; design: dose 0.5 mg/kg, route intravenous; details: read-out: K(p,uu,brain)
How it was run: (§1)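 Male Sprague−Dawley rats given 0.5 mg/kg iv in 60% NMP solution, n = 3. Brain/plasma value is the unbound brain to unbound plasma AUC ratio after this iv dose.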

[3] = Volume of distribution in Sprague-Dawley rat at 0.5 mg/kg, iv; format: ADME, organism-based; design: dose 0.5 mg/kg, route intravenous; details: in vivo; how it was run: as §1
[4] = Plasma clearance in Sprague-Dawley rat at 0.5 mg/kg, iv; format: ADME, organism-based; design: dose 0.5 mg/kg, route intravenous; how it was run: as §1
[5] = Oral bioavailability in beagle dog at 1 mg/kg; format: ADME, organism-based, Canis lupus familiaris; details: in vivo
How it was run: (§2)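 Male Beagle dogs, n = 3. iv dose 0.5 mg/kg in 30% NMP solution; oral dose 1 mg/kg as aqueous suspension of 1% RC591 + 0.2% tween80.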

[6] = Plasma clearance in beagle dog at 0.5 mg/kg, iv and 1 mg/kg, po; format: ADME, organism-based, Canis lupus familiaris; how it was run: as §2

solubility thermodynamic [1] [µg/mL] | Kp uu [2] | Vd [3] [L/kg] | clearance [4] [mL/min/kg] | bioavailability [5] [%] | clearance [6] [mL/min/kg] | SMILES
< 0.9 | – | – | – | – | – | CNc1nc(Nc2cc(F)c(C(=O)N3CCOCC3)cc2OC)ncc1C(F)(F)F
– | 0.26 | 0.88 | 35 | – | – | CNc1nc(Nc2cnn(CC(C)(C)O)c2C)ncc1C(F)(F)F
20 (≈ 54.8 µM) | 0.37 | 2.5 | 21 | 31 | 22 | CNc1nc(Nc2cnn(CC(C)(C)O)c2Cl)ncc1C(F)(F)F
